In ChEMBL document CHEMBL1142431, “Benzodioxoles: novel cannabinoid-1 receptor inverse agonists for the treatment of obesity” (J Med Chem, 2008):
Active and inactive are the calls of the source. No cut-off for these calls is given here.

What was measured:
[1] = Clearance in human liver microsomes; type: ADME, Microsome; settings: liver microsomes
In short: (§1)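 Test compound at 2 µM incubated with liver microsomes (0.5 mg protein/mL) in 50 mM potassium phosphate pH 7.4 at 37 °C. Reaction started with an NADPH-generating system (glucose-6-phosphate 3.2 mM, NADP 2.6 mM, MgCl2 6.5 mM). Six samples over 30 min, quenched in methanol with internal standard, then LC-MS/MS for substrate depletion. CLint taken from the first-order decay, normalized to protein.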

Cannabinoid receptor 1 [2] = molecular target: T1, Cannabinoid receptor 1 (Homo sapiens, UniProt P21554); test: biochemical; type: cell-based, HEK293
T1 sequence (P21554 whole entry): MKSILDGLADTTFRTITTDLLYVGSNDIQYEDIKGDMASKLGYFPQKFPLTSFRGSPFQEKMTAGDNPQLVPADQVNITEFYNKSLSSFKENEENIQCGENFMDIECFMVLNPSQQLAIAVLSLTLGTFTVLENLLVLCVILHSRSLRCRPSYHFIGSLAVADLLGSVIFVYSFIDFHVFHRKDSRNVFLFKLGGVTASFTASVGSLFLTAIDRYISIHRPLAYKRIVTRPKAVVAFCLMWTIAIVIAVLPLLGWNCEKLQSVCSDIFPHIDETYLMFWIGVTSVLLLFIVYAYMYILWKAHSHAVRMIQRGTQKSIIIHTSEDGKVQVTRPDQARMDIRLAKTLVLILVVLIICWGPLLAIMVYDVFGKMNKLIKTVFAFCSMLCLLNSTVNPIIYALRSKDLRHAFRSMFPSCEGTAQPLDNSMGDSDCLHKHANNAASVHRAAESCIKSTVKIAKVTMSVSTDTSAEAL

Mus musculus [3] = test: Reversal of CP-55940-induced hypothermia in NMRI mouse assessed as rectal temperature at 30 mg/kg, ip; type: functional
In short: (§2)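 Mice housed eight per group, eight per dose, habituated at least 2 h. Test compound in 0.3% Tween 80 (10 mL/kg) given 90 min before CP 55940 (0.3 mg/kg iv, same vehicle). Body temperature read 20 min before compound, just before CP 55940, and 20 min after it.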

[4] = Clearance in rat liver microsomes; type: ADME, Microsome; settings: liver microsomes; in short: as §1
Mus musculus [5] = test: Reversal of CP-55940-induced hypothermia in po dosed NMRI mouse assessed as rectal temperature; type: functional; settings: read-out: ID50 (the source's name); in short: as §2
Cannabinoid receptor 1 [6] = molecular target: T1, Cannabinoid receptor 1; test: Activity at human CB1R expressed in HEK293 cells assessed as intracellular cAMP level; type: functional, cell-based
Mus musculus [7] = test: Reversal of CP-55940-induced hypothermia in NMRI mouse assessed as rectal temperature at 30 mg/kg, po; type: functional, organism-based; set-up: dose 30 mg/kg; in short: as §2
Rattus norvegicus = test: Reduction in body fat in po dosed diet-induced obesity Sprague-Dawley rat model; type: functional, organism-based
In short: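 Sprague-Dawley rats fed HFD from 3 weeks of age for 10 weeks; high responders (body weight exceeding chow controls by >2 SD) grouped n = 9. After 3 days gavage adaptation, daily oral dosing at 5:00 p.m. for 2 weeks in 7.5% gelatine/0.62% NaCl in water, 2 mL/kg. Fat and lean mass by MRI before and at end of treatment.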

Cannabinoid receptor 2 = Cannabinoid receptor 2 (Homo sapiens, UniProt P34972); test: Binding affinity to human CB2R
Chain of Cannabinoid receptor 2 (P34972 whole entry): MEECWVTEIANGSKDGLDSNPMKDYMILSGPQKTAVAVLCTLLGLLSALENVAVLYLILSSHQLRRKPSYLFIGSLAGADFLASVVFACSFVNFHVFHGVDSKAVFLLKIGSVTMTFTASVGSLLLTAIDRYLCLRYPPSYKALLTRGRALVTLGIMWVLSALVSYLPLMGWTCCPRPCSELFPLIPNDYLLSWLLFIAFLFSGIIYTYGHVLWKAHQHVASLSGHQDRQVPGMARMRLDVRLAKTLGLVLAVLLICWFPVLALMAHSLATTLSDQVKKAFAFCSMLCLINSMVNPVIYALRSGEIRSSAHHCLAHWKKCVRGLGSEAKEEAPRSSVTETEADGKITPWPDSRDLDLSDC

SMILES | microsomal CLint [1] | Ki (Cannabinoid receptor 1 [2]) | microsomal CLint [4] | EC50 (Cannabinoid receptor 1 [6]) | also measured
O=C(c1ccc2c(c1)OC(c1ccccc1)(c1ccccc1)O2)N1CCCCC1 | 53 µL/min/mg | 28 nM | 673 µL/min/mg |  | Activity (Mus musculus [3]): inactive
O=C(c1cc2c(cc1F)OC(c1ccc(F)cc1)(c1ccc(Cl)cc1Cl)O2)N1CCOCC1 (stereo unspecified) | 10 µL/min/mg | 4 nM | 22 µL/min/mg | 11 nM | ED50 (Mus musculus [5]): 5 mg/kg
O=C(c1cc2c(cc1F)OC(c1ccc(F)cc1F)(c1ccc(F)cc1F)O2)N1CCC(F)(F)CC1 | 17 µL/min/mg | 6 nM | 5 µL/min/mg | 2 nM | 
O=S(=O)(c1cc2c(cc1F)OC(c1ccc(F)cc1F)(c1ccc(F)cc1F)O2)N1CCOCC1 | 102 µL/min/mg | 25 nM | 149 µL/min/mg | 11 nM | Activity (Mus musculus [3]): inactive; Activity (Mus musculus [7]): inactive
O=C(c1ccc2c(c1)OC(c1ccccc1)(c1ccccc1)O2)N1CCOCC1 |  | 50 nM |  | 784 nM | 
O=C(c1cc2c(cc1F)OC(c1ccccc1)(c1ccccc1)O2)N1CCCCC1 | 50 µL/min/mg | 11 nM | 486 µL/min/mg | 1.2 nM | 
CCCCCn1cc(C(=O)c2ccc3ccccc3c2)c2ccc(S(C)(=O)=O)cc21 |  | 110 nM |  |  | 
O=C(c1cc2c(cc1F)OC(c1ccc(F)cc1)(c1ccc(F)cc1)O2)N1CCCCC1 | 48 µL/min/mg | 7 nM | 81 µL/min/mg | 72 nM | 
N#Cc1cc2c(cc1C(=O)N1CCOCC1)OC(c1ccccc1)(c1ccccc1)O2 |  | 277 nM |  |  | 
Cc1cc2c(cc1C(=O)N1CCOCC1)OC(c1ccccc1)(c1ccccc1)O2 |  | 509 nM |  |  | 
O=C(c1cc2c(cc1F)OC(c1ccc(F)cc1)(c1ccc(F)cc1)O2)N1CCOCC1 |  | 18 nM |  |  | 
Cc1c(C(=O)NN2CCCCC2)nn(-c2ccc(Cl)cc2Cl)c1-c1ccc(Cl)cc1 |  |  |  |  | Activity (Rattus norvegicus): Active
O=C(CC(c1ccccc1)c1ccccc1)N1CC=C(c2ccc(Cl)cc2)CC1 |  | 1500 nM |  |  | 
O=C(c1ccc2c(c1)OC(c1ccc(F)cc1)(c1ccc(Cl)cc1Cl)O2)N1CCOCC1 (stereo unspecified) | 19 µL/min/mg | 30 nM | 4 µL/min/mg | 156 nM | 
O=S(=O)(c1ccc2c(c1)OC(c1ccccc1)(c1ccccc1)O2)N1CC=C(c2ccc(F)cc2)CC1 |  | 13 nM |  |  | Activity (Mus musculus [3]): inactive; Ki (Cannabinoid receptor 2): > 10000 nM
O=C(c1cc2c(cc1F)OC(c1ccccc1)(c1ccccc1)O2)N1CCOCC1 | 33 µL/min/mg | 15 nM | 272 µL/min/mg | 26 nM | 
Fc1ccc(C2(c3ccc(F)cc3)Oc3cc(F)c(CN4CCOCC4)cc3O2)cc1 |  | > 1000 nM |  |  | 
O=C(c1cc2c(cc1F)OC(c1ccc(F)cc1)(c1ccc(Cl)cc1Cl)O2)N1CCCCC1 (stereo unspecified) | 31 µL/min/mg | 4 nM | 89 µL/min/mg | 5 nM | 
COc1ccc(C2(c3ccc(Cl)cc3Cl)Oc3cc(F)c(C(=O)N4CCCCC4)cc3O2)cc1 (stereo unspecified) | 34 µL/min/mg | 2 nM | 88 µL/min/mg | 5 nM | ED50 (Mus musculus [5]): 8 mg/kg
O=S(=O)(c1ccc2c(c1)OC(c1ccccc1)(c1ccccc1)O2)N1CCCCC1 | 137 µL/min/mg | 38 nM | 549 µL/min/mg |  | Activity (Mus musculus [3]): inactive
O=S(=O)(c1cc2c(cc1F)OC(c1ccc(F)cc1)(c1ccc(Cl)cc1Cl)O2)N1CCOCC1 (stereo unspecified) | 20 µL/min/mg | 9 nM | 53 µL/min/mg | 3 nM | ED50 (Mus musculus [5]): 16 mg/kg
O=C(c1cc2c(cc1F)OC(c1ccccc1F)(c1ccc(Cl)cc1Cl)O2)N1CCOCC1 (stereo unspecified) | 21 µL/min/mg | 4 nM | 123 µL/min/mg | 2 nM | ED50 (Mus musculus [5]): 6 mg/kg
O=C(c1cc2c(cc1F)OC(c1ccc(F)cc1F)(c1ccc(F)cc1F)O2)N1CCOCC1 | 96 µL/min/mg | 7 nM | 30 µL/min/mg | 4 nM | ED50 (Mus musculus [5]): 8 mg/kg
O=C(c1cc2c(cc1F)O[C@@](c1ccc(F)cc1)(c1ccc(Cl)cc1Cl)O2)N1CCOCC1 |  | 35 nM |  |  | 
O=C(c1cc2c(cc1Cl)OC(c1ccccc1)(c1ccccc1)O2)N1CCOCC1 | 44 µL/min/mg | 216 nM | 388 µL/min/mg |  | 
O=S(=O)(c1cc2c(cc1F)OC(c1ccc(F)cc1F)(c1ccc(F)cc1F)O2)N1CCC(F)(F)CC1 | 271 µL/min/mg | 3 nM | 287 µL/min/mg | 3 nM | Activity (Mus musculus [3]): inactive; Activity (Mus musculus [7]): inactive
O=C(c1cc2c(cn1)OC(c1ccccc1)(c1ccccc1)O2)N1CCCCC1 |  | 13 nM |  |  | 
O=C(c1cc2c(cc1Br)OC(c1ccccc1)(c1ccccc1)O2)N1CCOCC1 |  | 873 nM |  |  | 
O=C(c1cc2c(cc1F)OC(c1ccc(F)cc1F)(c1ccc(F)cc1F)O2)N1CCCCC1 | 34 µL/min/mg | 1 nM | 122 µL/min/mg | 2 nM | 
